Source: PubChem (several laboratories)
Compounds with a hit are over-represented: about 1.4% of the library has one in this group of screens.
Vif inh: blocks HIV Vif function. HEK293T cells, Vif self-association by quenched fluorescence, imaging, 24 h. inhibition, % at 7.49 µM. hit rate 0.35% among 340,000. AID 602346; in the data active = inhibition above about 50%, passing the limit was not always enough
Myeloid diff MLP: compounds promoting myeloid differentiation. ER-HoxA9 myeloid progenitors, lysozyme-GFP differentiation, flow cytometry. calls only at 10 µM. hit rate 1% among 360,000;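 active = normalized GFP-positive differentiation at or above the plate's own cutoff, the solvent-only control mean plus 3 SD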;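 note: cells exposed to compound for four days before flow analysis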
T cell modulator: modulates CD8 T cell binding to vesicles; 2C CD8+ T cell-vesicle binding, flow cytometry; stronger effect = lower value; response (vesicle binding), % at 7 µM; hit rate 0.068% among 330,000; AID 2052;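 active = response, share of CD8 T cells binding vesicles, and their 90th percentile fluorescence all below set limits, cut at about 80% in these data, passing the limit was not always enough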;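 note: values below 100% mean blocked vesicle binding to the CD8+ T cells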
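Also added: QL9-peptide-loaded Drosophila micro-vesicles bearing Ld, ICAM-1 and B7-1; Test system: purified 2C TCR transgenic mouse naive CD8+ T cells; Measured by: cytometric PE anti-B7-1 and Alexa647 anti-CD8 signals after 1% paraformaldehyde fixation; Timing: binding step 1.5 h, 37 °C, antibody labelling 20 min, ice.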
Casp6 inh: caspase-6 (human) enzyme inhibition | hit rate 0.53% among 350,000 | AID 686996 | P55212 | inhibition, % at 12.5 µM | purified caspase-6, Z-VEID-R110 cleavage fluorescence;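 active = mean inhibition across replicates at least about 35%, with every replicate also reaching that limit, limit read from the data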
Target sequence (P55212 24-179 limits assumed): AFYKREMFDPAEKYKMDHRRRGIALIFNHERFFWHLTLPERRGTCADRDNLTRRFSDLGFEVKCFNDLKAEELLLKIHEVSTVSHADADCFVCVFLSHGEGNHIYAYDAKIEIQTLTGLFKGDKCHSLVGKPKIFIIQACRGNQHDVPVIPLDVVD
Target sequence (P55212 194-293 limits assumed): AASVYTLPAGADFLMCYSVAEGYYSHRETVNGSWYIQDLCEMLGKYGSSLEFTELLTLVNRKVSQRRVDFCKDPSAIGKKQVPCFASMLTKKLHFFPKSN
A number is an active result; - = inactive; ? = inconclusive; . = no result given; + = active, no number.

SMILES	Vif inh	Myeloid diff MLP	T cell modulator	Casp6 inh
Cc1ccc(S(=O)(=O)N(C)C[C@H]2OCCCC[C@H](C)Oc3ccc(NS(=O)(=O)c4c(C)noc4C)cc3C(=O)N([C@@H](C)CO)C[C@@H]2C)cc1	.	.	.	-
CCOc1ccc(-c2cc(C(=O)NCCCn3ccnc3)c3ccccc3n2)cc1	-	-	-	-
CCC(=O)N/N=C/c1ccc(-c2ccc([N+](=O)[O-])cc2)o1	.	-	-	-
CC(C)c1ccc(C2CC(=O)c3cnc(N4CCc5ccccc5C4)nc3C2)cc1 (configuration not stated)	-	-	-	.
Cc1cc(C)nc(NS(=O)(=O)c2ccc(NS(=O)(=O)c3ccsc3)cc2)n1	74	-	-	-
Cc1ccc(CSc2nc3ccccc3c(=O)[nH]2)cc1	-	-	-	-
O=C(C[C@H]1C[C@@H]2c3cc(NC(=O)c4cccnc4)ccc3O[C@@H]2[C@@H](CO)O1)NCCc1ccccc1	.	.	.	-
N=c1c2c(-c3ccccc3)c(-c3ccccc3)n(Cc3ccccc3)c2ncn1CCCn1ccnc1	-	+	-	.
O=C(Nc1ccccc1)[C@@H]1CC=C[C@@H]2CCN(C3CCCCC3)C(=O)[C@@H]21	-	-	-	-
O=C1C=C(N2CCOCC2)c2cccc3cccc1c23	-	-	.	-
Cc1cccc(C(=O)Nc2cccc(NC(=O)c3ccccc3)c2)c1	-	.	-	54
O=c1cc(-c2ccc(O)cc2)oc2c(-c3c(O)cc(O)c4c(=O)cc(-c5ccc(O)cc5)oc34)c(O)cc(O)c12	-	-	-	-
CN(C)C(=O)c1cccc(-c2ccc([C@H]3[C@@H](CO)N4CCCCN(C(=O)C5CCCC5)C[C@@H]34)cc2)c1	.	.	.	-
CCCC(=O)N1CC2(C1)CN(C(C)=O)[C@H](CO)c1c2c2ccc(OC)cc2n1C	.	.	.	-
CC1CCCCC1NS(=O)(=O)c1ccc(S(=O)(=O)N2CCN(CCC#N)CC2)cc1 (configuration not stated)	-	-	-	44.8
O=C(CN1CCOCC1)N[C@@H]1CC[C@@H](CCNC(=O)C2CCC2)O[C@@H]1CO	.	.	.	-
CC(=O)N1CCc2c(sc(NC(=O)C3CC3)c2-c2nc3ccccc3s2)C1	-	+	-	-
N#CCCN1CCN(S(=O)(=O)c2ccc(C3CCCCC3)cc2)CC1	-	-	-	-
NC(=O)C1=C(N=C2CCCCC2)CCCC1	65.3	-	.	-
CC(=O)N1[C@@H]2c3cccc(=O)n3C[C@@H]2[C@@H](CO)[C@@H]1C(=O)NCc1ccc(F)cc1	.	.	.	-
O=C(NCc1cc(C(F)(F)F)ccc1Cl)c1cccc2c1C(=O)c1ccc(N3CCOCC3)cc1S2(=O)=O	?	+	-	-
C/C=C/CN(C(=O)C#Cc1ccccc1)[C@H](CO[Si](C)(C)C(C)(C)C)c1ccccc1	.	.	.	-
CC(C)(C)NC(=O)CN(Cc1ccc2c(c1)OCO2)C(=O)CNS(=O)(=O)c1ccc(F)cc1	-	-	-	.
O=C(Nc1ccc(F)cc1)N[C@@H]1C=C[C@H](CC(=O)N2CCOCC2)O[C@H]1CO	.	.	.	-
NNC(=O)c1sc2cc(C(F)(F)F)cnc2c1-c1cccs1	-	+	-	-
SMILES	Vif inh	Myeloid diff MLP	T cell modulator	Casp6 inh
Nc1nc(N)c2nc(-c3ccccc3)c(N)nc2n1	-	+	-	-
CC(=O)NC1=NC(=O)/C(=C/c2cc(C)n(-c3cccc(C(=O)O)c3)c2C)S1	-	-	.	67.2
CCn1c(COc2ccc(C)cc2)nnc1SCC(=O)C(C)(C)C	-	-	-	.
COc1ccc(C(=O)CC(Nc2ccc([N+](=O)[O-])cc2)c2ccc(Cl)cc2)cc1 (configuration not stated)	-	+	-	.
COc1ccccc1-n1c(SCC(=O)Nc2cccc(C)c2)nc2c(c1=O)SCC2	-	+	-	-
CCC(=O)N(C)C[C@H]1Oc2cc(-c3ccc(OC)cc3)ccc2S(=O)(=O)N([C@H](C)CO)C[C@@H]1C	.	.	.	-
CC(C)OCCCN(C)C1CCN(S(=O)(=O)c2ccc(-c3cc(C(F)(F)F)no3)s2)CC1	-	+	-	-
COCC#Cc1cnc2c(c1)C(=O)N([C@@H](C)CO)C[C@@H](C)[C@@H](CN(C)C(=O)c1ccc(F)cc1)O2	.	.	.	-
C[C@@H]1CCCCO[C@@H](CN(C)Cc2ccc3c(c2)OCO3)[C@@H](C)CN([C@H](C)CO)C(=O)c2cc(NC(=O)CCCCCC(=O)Nc3ccccc3N)ccc2O1	.	.	.	-
CC1=C(C(=O)N(C)C)CC(CC(=O)NC(c2ccccc2)c2ccccc2)C(=O)N1CCCN1CCCC1=O (configuration not stated)	-	+	.	-
COc1ccccc1CNC(=O)C1CCN(S(=O)(=O)c2ccc3c(c2)C(C)(C)C(=O)N3C)CC1	-	-	-	-
CN(Cc1ccccc1)Cc1nc2c([nH]1)c(=O)n(C)c(=O)n2C	-	+	-	.
Cc1ccccc1C(=O)N1CCC(C(=O)Nc2ccc(S(=O)(=O)N3CCCC3)cc2)CC1	-	+	-	.
Cc1ccc(NC(=O)c2noc3c2CCC3)cc1C	-	-	.	53.7
CCOC(=O)c1ccc(S(=O)(=O)N2CCC(C(=O)N3CCN(c4ccccc4OC)CC3)CC2)cc1	-	-	.	48
CC(=O)Nc1nonc1NC(=O)CSc1nc2ccccc2o1	-	+	-	.
NC(Cc1ccccc1)c1csc(NC(=O)Nc2ccccc2Oc2ccccc2)n1 (configuration not stated)	-	+	.	-
Cc1nc2ccccc2cc1C(=O)N/N=C/c1ccco1	-	-	-	-
CCn1c(C)c(C(C)=O)c(N2CCN(c3ccccc3)CC2)nc1=S	-	-	-	.
O=C(CN1CCOCC1)OCCCC1CCCCC1	53.7	-	-	.
CCc1ccc(S(=O)(=O)/N=C2\C=C(Nc3ccc(C(=O)O)cc3)C(=O)c3ccccc32)cc1	-	-	-	97
CC(C)(C)c1ccc(S(=O)(=O)/N=C2\C=C(NS(=O)(=O)c3ccccc3)C(=O)c3ccccc32)cc1	-	-	-	50
CC(=O)N(C)C[C@@H]1Oc2cc(-c3ccccc3)ccc2S(=O)(=O)N([C@H](C)CO)C[C@@H]1C	.	.	.	-
CCN(CC)C1Oc2cc3c(cc2C(c2cc(OC)c(OC)c(OC)c2)C1C)OCO3 (configuration not stated)	55	.	.	-
Cc1onc(-c2ccc(Cl)cc2Cl)c1-c1csc(N/N=C/c2ccccc2Cl)n1	-	-	-	38.5
SMILES	Vif inh	Myeloid diff MLP	T cell modulator	Casp6 inh
CN(C)S(=O)(=O)c1ccc(NC(=O)COC(=O)C2COc3ccccc3O2)cc1 (configuration not stated)	67	-	-	-
Cc1cc(O)c(-c2cc(C(=O)NCc3ccc4c(c3)OCO4)[nH]n2)cc1C	-	+	-	-
Cc1ccc(CS(=O)(=O)c2ccc(C(=O)N3CCN(c4ccccn4)CC3)cc2[N+](=O)[O-])cc1	-	+	-	-
CC(C)NC(=O)Nc1ccc2c(c1)C(=O)N([C@@H](C)CO)C[C@H](C)[C@@H](CN(C)C(=O)c1ccccc1)OCCCC[C@H](C)O2	.	.	.	-
COc1ccc(S(=O)(=O)NC2(C(F)(F)F)NC(=O)N(CCc3ccccc3)C2=O)cc1 (configuration not stated)	55	-	-	-
C[C@@H]1CN([C@H](C)CO)C(=O)c2cc(Br)cnc2O[C@@H]1CN(C)CC1CC1	.	.	.	-
C/C=C/c1ccc2c(c1)O[C@H](CN(C)C(=O)CN1CCOCC1)[C@H](C)CN([C@H](C)CO)S2(=O)=O	.	.	.	-
CCC(=O)N1[C@@H](CO)[C@@H](c2ccccc2)C12CN(C(=O)c1ccc(F)cc1)C2	.	.	.	-
O=C1NC(NS(=O)(=O)c2ccccc2)(C(F)(F)F)C(=O)N1CCc1ccccc1 (configuration not stated)	-	-	-	-
CCO/C(C)=N/n1c2nc3ccccc3nc2c2c(=O)n(Cc3ccccc3Cl)c(C)nc21	-	+	-	.
